Assay [1] has as its target T1, Calcitonin receptor (Homo sapiens) (UniProt P30988).
T1 sequence (whole entry): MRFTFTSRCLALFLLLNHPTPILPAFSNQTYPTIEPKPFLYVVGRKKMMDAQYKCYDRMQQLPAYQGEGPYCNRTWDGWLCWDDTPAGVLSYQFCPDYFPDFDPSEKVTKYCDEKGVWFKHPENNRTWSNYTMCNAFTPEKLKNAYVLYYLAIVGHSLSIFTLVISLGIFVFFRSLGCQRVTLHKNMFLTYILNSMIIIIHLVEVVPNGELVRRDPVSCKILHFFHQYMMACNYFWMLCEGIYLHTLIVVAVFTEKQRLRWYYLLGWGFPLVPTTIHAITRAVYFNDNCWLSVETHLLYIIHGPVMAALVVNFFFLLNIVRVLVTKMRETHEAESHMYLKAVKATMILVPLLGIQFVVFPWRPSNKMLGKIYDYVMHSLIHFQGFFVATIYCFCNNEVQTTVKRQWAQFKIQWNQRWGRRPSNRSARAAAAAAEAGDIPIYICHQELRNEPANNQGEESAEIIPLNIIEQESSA

Assay [2] has as its target T2, Calcitonin receptor (Rattus norvegicus) (UniProt P32214).
T2 sequence (whole entry): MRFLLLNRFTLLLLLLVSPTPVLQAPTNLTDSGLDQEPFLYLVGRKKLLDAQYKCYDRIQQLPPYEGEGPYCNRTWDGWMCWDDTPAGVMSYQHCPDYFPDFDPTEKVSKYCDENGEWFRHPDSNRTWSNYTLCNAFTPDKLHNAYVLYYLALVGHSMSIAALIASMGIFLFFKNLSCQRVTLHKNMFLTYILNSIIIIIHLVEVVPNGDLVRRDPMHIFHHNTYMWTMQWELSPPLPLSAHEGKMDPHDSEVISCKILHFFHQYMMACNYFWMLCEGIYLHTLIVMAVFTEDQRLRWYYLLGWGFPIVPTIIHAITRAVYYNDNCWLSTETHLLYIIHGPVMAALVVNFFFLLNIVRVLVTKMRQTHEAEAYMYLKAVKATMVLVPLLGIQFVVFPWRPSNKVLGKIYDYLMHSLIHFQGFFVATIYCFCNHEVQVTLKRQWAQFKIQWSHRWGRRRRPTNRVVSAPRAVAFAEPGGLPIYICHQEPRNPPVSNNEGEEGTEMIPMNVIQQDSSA
In words: Affinity for calcitonin receptor of rat brain relative to [125I]-salmon calcitonin. Put shortly:
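Male Sprague–Dawley rat (250–350 g) brain membranes (~0.63 mg protein/tube) were shaken on ice for 30 min with 10 pM final [125I-Tyr22]sCT and competitor in 50 mM Tris-HCl pH 7.4 with 34 μM bacitracin. Tubes were centrifuged and the pellets washed, SDS-solubilized and scintillation counted. Nonspecific binding was taken with 1 μM sCT. IC50 came from probit analysis, and relative affinity set sCT = 100%.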

Our source for the ED50 and Relative affinity values is ChEMBL document CHEMBL1135734, “Side-chain lactam-bridge conformational constraints differentiate the activities of salmon and human calcitonins and reveal a new design concept for potent calcitonin analogues” (J Med Chem, 2002).

As to `CC(C)C[C@H](NC(=O)[C@H](CCCCN)NC(=O)CNC(=O)[C@H](CC(C)C)NC(=O)[C@@H](NC(=O)[C@H](CS)NC(=O)[C@@H](NC(=O)[C@H](CO)NC(=O)[C@H](CC(C)C)NC(=O)[C@H](CC(N)=O)NC(=O)[C@H](CO)NC(=O)[C@@H](N)CS)[C@@H](C)O)C(C)C)C(=O)N[C@@H](CO)C(=O)N[C@@H](CCC(N)=O)C(=O)N[C@@H](CCC(=O)O)C(=O)N[C@@H](CC(C)C)C(=O)N[C@H]1CC(=O)NCCC[C@@H](C(=O)N[C@@H](Cc2ccc(O)cc2)C(=O)N2CCC[C@@H]2C(=O)N[C@@H](CCCN=C(N)N)C(=O)N[C@H](C(=O)N[C@@H](CC(N)=O)C(=O)N[C@H](C(=O)NCC(=O)N[C@@H](CO)C(=O)NCC(=O)N[C@H](C(=O)N2CCC[C@@H]2C(N)=O)[C@@H](C)O)[C@@H](C)O)[C@@H](C)O)NC(=O)[C@H](Cc2cn(N)cn2)NC(=O)[C@H](CC(C)C)NC(=O)[C@H](CCCCN)NC1=O`, in assay [1], the ED50 was found to be 0.053 nM. The Relative affinity in assay [2] came out at 150.

On to `CC(C)C[C@H](NC(=O)[C@H](CCCCN)NC(=O)CNC(=O)[C@H](CC(C)C)NC(=O)[C@@H](NC(=O)[C@H](CS)NC(=O)[C@@H](NC(=O)[C@H](CO)NC(=O)[C@H](CC(C)C)NC(=O)[C@H](CC(N)=O)NC(=O)[C@H](CO)NC(=O)[C@@H](N)CS)[C@@H](C)O)C(C)C)C(=O)N[C@@H](CO)C(=O)N[C@@H](CCC(N)=O)C(=O)N[C@@H](CCC(=O)O)C(=O)N[C@@H](CC(C)C)C(=O)N[C@H]1CC(=O)NCCCC[C@@H](C(=O)N[C@@H](Cc2ccc(O)cc2)C(=O)N2CCC[C@@H]2C(=O)N[C@@H](CCCN=C(N)N)C(=O)N[C@H](C(=O)N[C@@H](CC(N)=O)C(=O)N[C@H](C(=O)NCC(=O)N[C@@H](CO)C(=O)NCC(=O)N[C@H](C(=O)N2CCC[C@@H]2C(N)=O)[C@@H](C)O)[C@@H](C)O)[C@@H](C)O)NC(=O)[C@H](Cc2cn(N)cn2)NC(=O)[C@H](CC(C)C)NC(=O)[C@H](CCCCN)NC1=O`, for which, in assay [1], the ED50 is 0.075 nM. The Relative affinity in assay [2] was 210.
